The list is not random: actives were taken first. Their share in the collection is about 4.3%.
CAL PDZ FP-1 – inhibitors of human CAL PDZ peptide binding; Q9HD26; inhibition, % at 20 µM; AID 504414; 330,000 tested, 0.02% active; purified CAL PDZ, TMR-peptide fluorescence polarization, 1 h;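 active means highest replicate inhibition of at least 40%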
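Material: tagged CAL PDZ domain; buffer or medium: 25 mM sodium phosphate pH 7.4, 150 mM NaCl, TCEP, IgG, Thesit; compound dosing: single point, 20 µM; schedule: 1 h incubation at room temperature before polarization reading; measured by: FP readout, S and P plane fluorescence; read-out basis: percent inhibition from loss of millipolarization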
Dyrk1A ADPGlo – Dyrk1A (rat) kinase inhibition; inhibition, % at 12.5 µM; ADP-Glo luminescence, NFATc1 peptide; 310,000 tested, 0.43% active; Q63470; in the data active means inhibition above about 50%
Rtt109 Vps75 – inhibitors of Candida albicans Rtt109/Vps75 histone acetyltransferase. inhibition, % at 34.9 µM. Q5AAJ8. purified Rtt109/Vps75, ThioGlo CoA-SH fluorescence, 4 h. 330,000 tested, 0.16% active;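 active means inhibition of at least 50% in every replicate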
CAL PDZ FP-2 – CAL PDZ (human) peptide binding inhibition; Q9HD26; inhibition, % at 24.9 µM; purified CAL PDZ, TMR-peptide fluorescence polarization, 1 h; 300,000 tested, 0.92% active;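 active means mean inhibition of at least 30% with at least half of replicates also reaching 30%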
ALR H2O2 inh – blocks human ALR sulfhydryl oxidase activity | P55789 | purified ALR, DTT oxidation, H2O2 HRP-luminol luminescence | inhibition, % (no concentration beside the values) | 290,000 tested, 3.8% active;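 active means mean replicate inhibition above about 79%, with every replicate also reaching it, limit read from the data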
Target sequence (P55789 whole entry, looked up): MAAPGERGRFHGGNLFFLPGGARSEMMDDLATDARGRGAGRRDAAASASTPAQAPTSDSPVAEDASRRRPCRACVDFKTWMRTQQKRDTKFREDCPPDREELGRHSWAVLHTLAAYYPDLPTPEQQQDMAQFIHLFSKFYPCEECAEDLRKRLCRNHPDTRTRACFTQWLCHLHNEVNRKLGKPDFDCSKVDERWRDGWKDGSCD
Numbers stand for hits.

Results for COc1ccc(/C=N/Nc2cc(C)nc(N3CCOCC3)n2)c(OC)c1 ?
CAL PDZ FP-1: inactive; Dyrk1A ADPGlo: inactive; Rtt109 Vps75: inactive; CAL PDZ FP-2: inactive; ALR H2O2 inh: inactive

What do the screens show for `COC(=O)c1cc(=O)n(-c2ccccc2)c(=Nc2ccccc2)s1`?
CAL PDZ FP-1: inactive; Dyrk1A ADPGlo: inactive; Rtt109 Vps75: inactive; CAL PDZ FP-2: inactive; ALR H2O2 inh: inactive

How did CCN(CC(=O)Nc1c(F)cccc1F)C(=O)C1CCN(S(=O)(=O)c2ccc(C)c(C)c2)CC1 do in these assays?
CAL PDZ FP-1: inactive; Dyrk1A ADPGlo: inactive; Rtt109 Vps75: inactive; CAL PDZ FP-2: inactive

How did Cc1ccc(S(=O)(=O)CCC(=O)OC(C)c2nnc(-c3cccs3)o2)cc1 (stereo not drawn) do in these assays?
CAL PDZ FP-1: inactive; Rtt109 Vps75: inactive

Results for C=CCN(CC=C)S(=O)(=O)c1ccc(C(=O)Nc2nnc(COC)o2)cc1 ?
CAL PDZ FP-1: inactive; Dyrk1A ADPGlo: inactive; Rtt109 Vps75: inactive; CAL PDZ FP-2: inactive; ALR H2O2 inh: inconclusive

How did Cc1ccc(N2CCN(C(=S)c3ccc(N(C)C)cc3)CC2)cc1 do in these assays?
CAL PDZ FP-1: inactive; Rtt109 Vps75: inactive; CAL PDZ FP-2: inactive; ALR H2O2 inh: inactive

How did CCN(CC)c1ccc(NC(=O)c2cccnc2)cc1 do in these assays?
CAL PDZ FP-1: inactive; Dyrk1A ADPGlo: inactive; Rtt109 Vps75: inactive; CAL PDZ FP-2: inactive; ALR H2O2 inh: 99

How did CN(C)c1cccc(C(=O)NNC(=O)/C=C/c2cccs2)c1 do in these assays?
CAL PDZ FP-1: inactive; Rtt109 Vps75: inactive; CAL PDZ FP-2: 77; ALR H2O2 inh: inactive

Results for S=C(NCCc1ccccc1)Nc1ccc(Nc2ccccc2)cc1 ?
CAL PDZ FP-1: inactive; Dyrk1A ADPGlo: inactive; Rtt109 Vps75: inactive; CAL PDZ FP-2: inactive; ALR H2O2 inh: 98

Results for CCn1nc(C(=O)Nc2cc(Cl)ccc2-n2cncn2)c2ccccc2c1=O ?
CAL PDZ FP-1: inactive; Dyrk1A ADPGlo: inactive; Rtt109 Vps75: inactive; CAL PDZ FP-2: 57.6; ALR H2O2 inh: inactive

What do the screens show for `CC(C)(C)c1nnc2sc(SCC(=O)c3cccs3)nn2c1=O`?
CAL PDZ FP-1: inactive; Dyrk1A ADPGlo: inactive; Rtt109 Vps75: inactive; CAL PDZ FP-2: inactive; ALR H2O2 inh: 98

What do the screens show for `Cc1cc(C(=O)CSc2ncnc3ccccc23)c(C)n1C1CC1`?
CAL PDZ FP-1: inactive; Rtt109 Vps75: inactive; CAL PDZ FP-2: inactive; ALR H2O2 inh: 98.0

What do the screens show for `COc1cccc(NC(=O)CN2CCN(c3ccc(F)cc3)CC2)c1`?
CAL PDZ FP-1: inactive; Dyrk1A ADPGlo: inactive; Rtt109 Vps75: inactive; CAL PDZ FP-2: inactive; ALR H2O2 inh: 97

Results for Cc1c(C(=O)OCC(C)C)[nH]c2c1C(=O)CC(c1cccs1)C2 (stereo not drawn) ?
CAL PDZ FP-1: inactive; Dyrk1A ADPGlo: inactive; Rtt109 Vps75: inactive; CAL PDZ FP-2: inactive; ALR H2O2 inh: inactive

Results for CCn1c(-c2cc(OC)c(OC)c(OC)c2)n[nH]c1=S ?
CAL PDZ FP-1: inactive; Dyrk1A ADPGlo: inactive; Rtt109 Vps75: inactive; CAL PDZ FP-2: inactive; ALR H2O2 inh: 97

Results for COCC(C)OC(=O)/C(C#N)=C\c1coc2ccc(C)cc2c1=O (stereo not drawn) ?
CAL PDZ FP-1: inactive; Dyrk1A ADPGlo: inactive; Rtt109 Vps75: inactive; CAL PDZ FP-2: inactive; ALR H2O2 inh: 96

Results for Cc1ccc(N2CCN(S(=O)(=O)c3ccc4c(c3)n(C)c(=O)c(=O)n4C)CC2C)cc1 (stereo not drawn) ?
CAL PDZ FP-1: inactive; Dyrk1A ADPGlo: inactive; Rtt109 Vps75: inactive; CAL PDZ FP-2: inactive; ALR H2O2 inh: inactive

What do the screens show for `CC12CCC(C)(c3nc4ccccc4nc31)C2(C)C`?
CAL PDZ FP-1: inactive; Dyrk1A ADPGlo: inactive; Rtt109 Vps75: inactive; CAL PDZ FP-2: inactive; ALR H2O2 inh: inactive

Results for CCc1nnc(NC(=O)C(c2ccccc2)c2ccccc2)s1 ?
CAL PDZ FP-1: inactive; Dyrk1A ADPGlo: inactive; Rtt109 Vps75: inactive; CAL PDZ FP-2: inactive; ALR H2O2 inh: inactive

What do the screens show for `NC(=Nc1ccc(N)cc1)C(N)=Nc1ccc(N)cc1`?
CAL PDZ FP-1: inactive; Dyrk1A ADPGlo: inactive; Rtt109 Vps75: inactive; CAL PDZ FP-2: inactive; ALR H2O2 inh: 99

Results for COC(=O)c1ccncc1N ?
CAL PDZ FP-1: inactive; Dyrk1A ADPGlo: inactive; Rtt109 Vps75: inactive; CAL PDZ FP-2: inactive; ALR H2O2 inh: inactive

What do the screens show for `O=C(CCN1CCOCC1)NNC(=O)Nc1cccc(C(F)(F)F)c1`?
CAL PDZ FP-1: inactive; Dyrk1A ADPGlo: inactive; Rtt109 Vps75: inactive; CAL PDZ FP-2: inactive; ALR H2O2 inh: inactive

How did O=C(CN1CCCCC1)Nc1ccccc1 do in these assays?
Dyrk1A ADPGlo: inactive; Rtt109 Vps75: inactive; CAL PDZ FP-2: inactive

How did Cc1ccc(N2C(=O)CN(Cc3cccs3)C2=S)cc1C do in these assays?
CAL PDZ FP-1: inactive; Dyrk1A ADPGlo: inactive; Rtt109 Vps75: inactive; CAL PDZ FP-2: inactive; ALR H2O2 inh: 95.6

From PubChem BioAssay
